These results are taken from ChEMBL document CHEMBL1123844, “Synthesis of new antiinflammatory steroidal 20-carboxamides: (20R)- and (20S)-21-(N-substituted amino)-11 beta,17,20-trihydroxy-3,21-dioxo-1,4- pregnadiene” (J Med Chem, 1987).

Data set [1] is described as follows: Octanol- water partition coefficient was determined.
The species named for data set [2] is Rattus norvegicus. The data set is described as follows: Compound was evaluated for antiinflammatory activity in granuloma bioassay and measured as body weight gain. The data set is classed as functional. The method in brief:
(§1)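 Male Sprague–Dawley rats (100–200 g), acclimated 1 week under controlled lighting. Each rat got one cotton pellet (35 ± 1 mg) loaded with 2 mg steroid in acetone and one vehicle pellet; controls got two vehicle pellets. Rats were killed 7 days later. Readouts: thymus and adrenal weights, initial/final body weight, plasma corticosterone by 3H radioimmunoassay of cardiac blood. Mean ± SEM, n=6, Student's t test.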

The subject of data set [3] is Rattus norvegicus. The data set is described as follows: Tested for topical antiinflammatory activity in the croton oil ear edema assay. The data set is classed as functional. Also on record: concentration or dose not given beside the values. The method in brief: (§2)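 Male Sprague–Dawley rats (100–200 g), acclimated 1 week. Baseline ear thickness was measured. Steroid at 0.75 mg/ear went to both ears, then 30 min later 50 μL 5% croton oil in acetone. Thickness was remeasured at 5 h. Mean change ± SEM, n=5; % inhibition vs vehicle controls, Student's t test.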

The species entered for data set [4] is Rattus norvegicus. As to the kind of experiment: Tested for inhibition of formation of granulation tissue around the cotton pellet treated with steroid. The data set is classed as functional. Also on record: concentration or dose not given beside the values. The method in brief: (§3)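 Male Sprague–Dawley rats (100–200 g). Before implantation, the right cotton pellet (35 ± 1 mg) received 2 mg steroid in acetone and the left pellet vehicle only; controls had two vehicle pellets. After 7 days, pellets with granulation tissue were dried at 60 °C for 48 h and weighed. Net dry weight, mean ± SEM, n=6; % inhibition vs vehicle group.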

Data set [5] is filed under the species Rattus norvegicus. The data set is described as follows: Tested for inhibition of formation of granulation tissue around the cotton pellet untreated with steroid. The data set is classed as functional. Details: concentration or dose not given beside the values. The method in brief:
as §3

The species entered for data set [6] is Rattus norvegicus. As to the kind of experiment: Compound was evaluated for antiinflammatory activity in granuloma bioassay and measured as plasma corticosterone weight. The data set is classed as functional, organism-based. The method in brief:
as §1

The species named for data set [7] is Rattus norvegicus. As to the kind of experiment: Tested for inhibition of formation of granulation tissue around the cotton pellet treated with steroid and expressed as net dry weight. The data set is classed as functional. The method in brief: as §3
Data set [8] is filed under the species Rattus norvegicus. The data set is described as follows: Tested for inhibition of formation of granulation tissue around the cotton pellet untreated with steroid and expressed as net dry weight. The data set is classed as functional. The method in brief:
as §3

For data set [9], the system named is Rattus norvegicus. The data set is described as follows: Tested for topical antiinflammatory activity in the croton oil ear edema assay and was expressed as mean change in ear thickness of rats. The data set is classed as functional. The method in brief: as §2
Data set [10] is filed under the species Rattus norvegicus. As to the kind of experiment: Evaluated for antiinflammatory activity in granuloma bioassay and expressed as relative adrenal weight. The data set is classed as functional. The method in brief: as §1
The species entered for data set [11] is Rattus norvegicus. As to the kind of experiment: Evaluated for antiinflammatory activity in granuloma bioassay and expressed as relative thymus weight. The data set is classed as functional. The method in brief:
as §1

SMILES strings stand for the structures.

As to `CNC(=O)[C@H](O)[C@@]1(O)CC[C@H]2[C@@H]3CCC4=CC(=O)C=C[C@]4(C)[C@H]3[C@@H](O)C[C@@]21C`, the Partition coefficient in data set [1] is given as 10. The same compound registered a Body weight gain in the data set listed under Rattus norvegicus [2] of 46 g. Also, the Inhibition in the data set on Rattus norvegicus [3] is given as 33.5%; in the data set listed under Rattus norvegicus [4], 75.5%; in the data set filed under Rattus norvegicus [5], 48.6%. The same compound displayed a Plasma corticosterone in the data set filed under Rattus norvegicus [6] of 321 ng/mL. For the same compound, the Net dry weight in the data set listed under Rattus norvegicus [7] is given as 18.9 mg; in the data set listed under Rattus norvegicus [8], 40.8 mg. Further, the Mean change in the data set on Rattus norvegicus [9] came out at 0.307 mm. In the data set filed under Rattus norvegicus [10], this compound came in with a Relative adrenal weight of 14 mg 100g-1. Besides, the Relative thymus weight in the data set listed under Rattus norvegicus [11] is given as 116.4 mg 100g-1.
In the case of `CCNC(=O)[C@H](O)[C@@]1(O)CC[C@H]2[C@@H]3CCC4=CC(=O)C=C[C@]4(C)[C@H]3[C@@H](O)C[C@@]21C`, the Body weight gain in the data set filed under Rattus norvegicus [2] came to 45.7 g. The values for the Inhibition in the data set with Rattus norvegicus [3], in the data set filed under Rattus norvegicus [4] and in the data set filed under Rattus norvegicus [5] were 34.6%, 53.3% and 26.7%, respectively. In the data set listed under Rattus norvegicus [6], this compound showed a Plasma corticosterone of 280 ng/mL. Further, the values for the Net dry weight in the data set listed under Rattus norvegicus [7] and in the data set listed under Rattus norvegicus [8] were 36.4 mg and 58.1 mg, respectively. This compound displayed a Mean change in the data set with Rattus norvegicus [9] of 0.302 mm.
In [1], `C[C@]12C=CC(=O)C=C1CC[C@@H]1[C@@H]2[C@@H](O)C[C@@]2(C)[C@H]1CC[C@]2(O)[C@@H](O)C(=O)NCc1ccccc1` came in with a Partition coefficient of 32.5. In the data set listed under Rattus norvegicus [2], this compound registered a Body weight gain of 42 g. Besides, the results for the Inhibition in the data set on Rattus norvegicus [3], in the data set listed under Rattus norvegicus [4] and in the data set listed under Rattus norvegicus [5] were 42.6%, 69.3% and 38.9%, respectively. In the data set listed under Rattus norvegicus [6], this compound returned a Plasma corticosterone of 101 ng/mL. The Net dry weight in the data set listed under Rattus norvegicus [7] came out at 24 mg; in the data set filed under Rattus norvegicus [8], 48.4 mg. The same compound returned a Mean change in the data set with Rattus norvegicus [9] of 0.265 mm. Moreover, the Relative adrenal weight in the data set filed under Rattus norvegicus [10] is listed as 12.4 mg 100g-1. In the data set filed under Rattus norvegicus [11], this compound returned a Relative thymus weight of 167.1 mg 100g-1.
Regarding `C[C@]12C=CC(=O)C=C1CC[C@@H]1[C@@H]2[C@@H](O)C[C@@]2(C)[C@H]1CC[C@]2(O)C(=O)CO` [PREDNISOLONE], the Partition coefficient in data set [1] was 30. The same compound had a Body weight gain in the data set listed under Rattus norvegicus [2] of 55 g. Also, the Inhibition in the data set with Rattus norvegicus [3] is recorded as 68.6%; in the data set listed under Rattus norvegicus [4], 60.6%; in the data set filed under Rattus norvegicus [5], 26.6%. In the data set filed under Rattus norvegicus [6], this compound had a Plasma corticosterone of 130 ng/mL. Moreover, the Net dry weight in the data set filed under Rattus norvegicus [7] is reported as 30.7 mg; in the data set filed under Rattus norvegicus [8], 58.2 mg. In addition, the Mean change with Rattus norvegicus [9] is 0.145 mm. In the data set listed under Rattus norvegicus [10], this compound yielded a Relative adrenal weight of 12.1 mg 100g-1. In addition, the Relative thymus weight in the data set filed under Rattus norvegicus [11] is on record as 110.2 mg 100g-1.
In the data set listed under Rattus norvegicus [2], `CCNC(=O)[C@@H](O)[C@@]1(O)CC[C@H]2[C@@H]3CCC4=CC(=O)C=C[C@]4(C)[C@H]3[C@@H](O)C[C@@]21C` had a Body weight gain of 54.7 g. For the same compound, the Inhibition is recorded as 33.8% in the data set with Rattus norvegicus [3], 23.1% in the data set filed under Rattus norvegicus [4] and -4.9% in the data set filed under Rattus norvegicus [5]. The Plasma corticosterone in the data set listed under Rattus norvegicus [6] turned out to be 288 ng/mL. In addition, the Net dry weight in the data set filed under Rattus norvegicus [7] is 59.9 mg; in the data set listed under Rattus norvegicus [8], 83.1 mg. Moreover, the Mean change in the data set on Rattus norvegicus [9] is 0.305 mm.
`CNC(=O)[C@@H](O)[C@@]1(O)CC[C@H]2[C@@H]3CCC4=CC(=O)C=C[C@]4(C)[C@H]3[C@@H](O)C[C@@]21C`: the Partition coefficient in data set [1] came out at 8.6. In the data set listed under Rattus norvegicus [2], this compound gave a Body weight gain of 55 g. For the same compound, the Inhibition in the data set with Rattus norvegicus [3] was 24.5%; in the data set filed under Rattus norvegicus [4] it was 21.1%; in the data set filed under Rattus norvegicus [5], -4.5%. Moreover, the Plasma corticosterone in the data set listed under Rattus norvegicus [6] is 291 ng/mL. For the same compound, the figures for the Net dry weight in the data set filed under Rattus norvegicus [7] and in the data set listed under Rattus norvegicus [8] were 61.6 mg and 82.8 mg, respectively. Moreover, in the data set on Rattus norvegicus [9], the Mean change turned out to be 0.349 mm. In addition, the Relative adrenal weight in the data set listed under Rattus norvegicus [10] came out at 16.7 mg 100g-1. In the data set listed under Rattus norvegicus [11], this compound came in with a Relative thymus weight of 247 mg 100g-1.
For the compound `C[C@]12C=CC(=O)C=C1CC[C@@H]1[C@@H]2[C@@H](O)C[C@@]2(C)[C@H]1CC[C@]2(O)[C@H](O)C(=O)NCc1ccccc1`, the Partition coefficient in data set [1] turned out to be 30. In addition, the Body weight gain in the data set listed under Rattus norvegicus [2] is 55.7 g. Moreover, the Inhibition stood at 21.9% with Rattus norvegicus [3], 20.9% in the data set filed under Rattus norvegicus [4] and 5.2% in the data set filed under Rattus norvegicus [5]. For the same compound, the Plasma corticosterone in the data set listed under Rattus norvegicus [6] was 298 ng/mL. For the same compound, the Net dry weight in the data set filed under Rattus norvegicus [7] is 61.6 mg; in the data set listed under Rattus norvegicus [8] it was 75.2 mg. Also, the Mean change with Rattus norvegicus [9] stood at 0.361 mm. For the same compound, the Relative adrenal weight in the data set listed under Rattus norvegicus [10] came out at 11.8 mg 100g-1. The compound further displayed a Relative thymus weight in the data set listed under Rattus norvegicus [11] of 264.2 mg 100g-1.
`CCCNC(=O)[C@@H](O)[C@@]1(O)CC[C@H]2[C@@H]3CCC4=CC(=O)C=C[C@]4(C)[C@H]3[C@@H](O)C[C@@]21C`: the Partition coefficient in data set [1] came out at 16.3. In the data set filed under Rattus norvegicus [2], this compound displayed a Body weight gain of 56.7 g. Also, the Inhibition in the data set with Rattus norvegicus [3] amounted to 23.6%; in the data set listed under Rattus norvegicus [4] it was 57.1%; in the data set listed under Rattus norvegicus [5], 39.1%. This compound came in with a Plasma corticosterone in the data set filed under Rattus norvegicus [6] of 164 ng/mL. Moreover, the results for the Net dry weight in the data set filed under Rattus norvegicus [7] and in the data set listed under Rattus norvegicus [8] were 33.4 mg and 48.3 mg, respectively. Besides, the Mean change with Rattus norvegicus [9] was 0.353 mm. The compound also came in with a Relative adrenal weight in the data set listed under Rattus norvegicus [10] of 14 mg 100g-1. Further, the Relative thymus weight in the data set listed under Rattus norvegicus [11] is listed as 161.7 mg 100g-1.
As for `CCCNC(=O)[C@H](O)[C@@]1(O)CC[C@H]2[C@@H]3CCC4=CC(=O)C=C[C@]4(C)[C@H]3[C@@H](O)C[C@@]21C`, the Partition coefficient in data set [1] is 26.7. The same compound had a Body weight gain in the data set filed under Rattus norvegicus [2] of 30.2 g. Further, the Inhibition came out at 31.9% in the data set on Rattus norvegicus [3], 69.3% in the data set listed under Rattus norvegicus [4] and 41.2% in the data set filed under Rattus norvegicus [5]. Further, the Plasma corticosterone in the data set filed under Rattus norvegicus [6] stood at 236 ng/mL. The results for the Net dry weight in the data set filed under Rattus norvegicus [7] and in the data set filed under Rattus norvegicus [8] were 23.9 mg and 46.6 mg, respectively. In addition, the Mean change with Rattus norvegicus [9] is 0.311 mm. For the same compound, in the data set listed under Rattus norvegicus [10], the Relative adrenal weight is 13.1 mg 100g-1. Further, in the data set listed under Rattus norvegicus [11], the Relative thymus weight is 88.5 mg 100g-1.
